# STAT1 activator: activators of IFN-gamma induced STAT1 signaling. activation (% of control), % at 5.5 µM. NIH 3T3 STAT1-luciferase reporter, luminescence; 100% = IFN-gamma alone, no compound. 200,000 compounds, 2.6% hits;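 active means activation above the screen-wide mean activation plus 3 SD, cut at about 130% in these data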;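 further: raw ratio to IFN-gamma control signal so 100% means no change and 0% no light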
# NF-kB neuron act: compounds increasing NF-kB expression in human neuronal cells; NF-kB reporter expression; hits give high values; fold change at 12.5 µM; 190,000 compounds, 1.6% hits; in the data active means fold change above about 3.3
# FLuc inhib CS: Photinus pyralis luciferase inhibition counter-screen. ATPLite firefly luciferase biochemical luminescence, 10 min. 200,000 compounds, 1.5% hits. inhibition, % at 10 µM. P08659. AID 1006;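 active means inhibition above about 50% when tested at 10 µM, limit read from the data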
# Target sequence (P08659 whole entry, looked up): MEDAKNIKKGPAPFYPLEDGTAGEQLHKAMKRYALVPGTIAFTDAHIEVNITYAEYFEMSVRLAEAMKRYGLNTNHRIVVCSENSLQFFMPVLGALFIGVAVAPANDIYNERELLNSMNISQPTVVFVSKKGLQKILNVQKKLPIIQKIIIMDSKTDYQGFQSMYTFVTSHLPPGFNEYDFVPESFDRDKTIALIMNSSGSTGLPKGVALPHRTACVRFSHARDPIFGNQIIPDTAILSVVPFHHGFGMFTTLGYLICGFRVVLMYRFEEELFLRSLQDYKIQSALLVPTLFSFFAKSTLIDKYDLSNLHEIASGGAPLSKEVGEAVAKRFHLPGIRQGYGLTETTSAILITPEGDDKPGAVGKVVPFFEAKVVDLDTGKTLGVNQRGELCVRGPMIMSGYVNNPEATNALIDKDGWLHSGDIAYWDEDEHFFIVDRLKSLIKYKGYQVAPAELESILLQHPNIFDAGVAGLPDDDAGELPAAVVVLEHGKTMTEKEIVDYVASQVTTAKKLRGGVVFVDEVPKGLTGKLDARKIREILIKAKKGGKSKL
# APP 5'UTR act: activates APP 5'UTR luciferase reporter. SH-SY5Y APP 5'UTR luciferase reporter, luminescence; zero percent = DMSO vehicle wells. activation, % at 2 µM. 190,000 compounds, 1% hits;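 active means activation above a set limit, based on mean plus 3 SD of controls, cut at about 140% in these data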
# Pf gametocyte: inhibitors of late stage P. falciparum gametocyte viability; P. falciparum stage V gametocytes, ATP luminescence, 24 h; inhibition, % at 10.9 µM; 150,000 compounds, 0.065% hits; AID 743093;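 active means inhibition above the mean plus 3 SD of compounds within the control limits, set per campaign, cut at about 38% in these data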;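 further: 0% = DMSO wells and 100% = medium only without gametocytes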
# FLuc act counter: affects firefly luciferase, flagging false hits in luciferase stimulation screens | activation factor at 10 µM | ATPlite luciferase biochemical, luminescence, 10 min; 0 = ATP-free wells, 1 = DMSO control | 200,000 tested, under 10 active | AID 1027;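 active means luciferase activation factor, scaled between plate controls, of at least 2 with compound at 10 µM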
#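 System: cell-free luciferase reagent; medium: PBS as buffer for the ATP substrate; doses: test compounds dosed from 2 mM stocks in 100% DMSO; incubation: 10 min, room temperature; measured by: luminescence from luciferase reaction; read-out: luciferase activation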
# * hit, by the source's call; nt = no result shown. Hits are enriched below; roughly 3.5% of the tested compounds scored in any of these assays.
SMILES,STAT1 activator,NF-kB neuron act,FLuc inhib CS,APP 5'UTR act,Pf gametocyte,FLuc act counter
Nc1nc2ccc(N3CCOCC3)cc2s1,94,1.8,66*,63,-10,0.3
C(=C\c1nc(-c2cccnc2)no1)/c1ccccc1,145*,1.2,41,123,1,0.6
O=C(/C=C/c1cccs1)N1CCCCC1,130*,1.2,7,44,6,0.9
Oc1c(C=Nc2ccccc2)sc(=S)n1Cc1ccccc1,104,1.3,-6,4,28,1.1
Cc1ccc(C)c(NC(=O)c2c(Cl)nc3ccccn23)c1,108,0.95,-2,14,-21,1
COc1ccc(N=Cc2[nH]c3ccccc3c2O)cc1,106,1.7,86*,87,4,0.1
O=c1c2sccc2n(Cc2cccc(F)c2)c(=O)n1-c1ccc(F)cc1,105,1.1,-2,12,13,1
O=C(NCCc1nc2ccccc2[nH]1)/C(=C/c1ccc2c(c1)OCO2)NC(=O)c1ccccc1Cl,100,1.1,-3,-6,nt,1
CN1CCN(/N=C/c2ccc(Br)cc2)CC1,129*,2,3,28,-6,1
CC(C)CC(=O)NC(=S)Nc1ccc(NC(=O)c2ccco2)cc1,106,1,-6,-5,-8,1.1
O=[N+]([O-])c1cc(/C=N/O)ccc1Oc1ccccc1Cl,131*,1.9,4,41,-15,1
COc1ccc(S(=O)(=O)Nc2ccc3c(c2)OCO3)cc1,93,1.1,2,15,nt,1
CCN(Cc1ccccc1)C(=O)CS(=O)(=O)c1ccccc1,95,0.99,1,-2,13,1
COc1ccccc1C(=O)O/N=C1/CCCc2c1ccc(OC)c2[N+](=O)[O-],94,1.1,-6,6,-3,1.1
CCN(CC)C(=O)CCc1nnc(Cc2cccc(C(F)(F)F)c2)o1,146*,3.3*,-2,113,-27,1
COc1ccccc1Nc1ccc(C(=O)NCc2cccs2)cn1,113,2.2,5,-2,-10,1
CCOC(=O)C1CCCN(C(=O)Nc2ccccc2)C1 (stereo unspecified),100,1.2,-2,3,-24,1
O=C(Nc1nc2c(Cl)cccc2s1)c1ccc(Br)o1,92,1.8,0,9,4,1
O=C(/C=C/c1ccco1)Nc1scc(-c2ccccc2)c1C(=O)O,nt,nt,nt,nt,25,nt
Cc1ccc(NCc2nc3ccccc3n2C)cc1C,nt,nt,nt,nt,15,nt
Cc1noc(N)c1C(=O)Nc1ccc(C(C)(C)C)cc1,143*,4*,67*,75,nt,0.3
COC(=O)N/N=C1\CCCc2ccccc21,100,1.2,-3,-1,nt,1
COC(=O)Nc1nc(-c2ccccc2)c(C(=O)c2ccc(Cl)cc2)s1,100,1.4,-1,-9,nt,1
Cc1ccccc1NC(=O)/C=C/c1ccc([N+](=O)[O-])s1,99,9.8*,-5,-90,nt,1.1
CCOc1ccc(C(=O)Nc2ccc3[nH]ncc3c2)cc1,nt,nt,nt,nt,11,nt
SMILES,STAT1 activator,NF-kB neuron act,FLuc inhib CS,APP 5'UTR act,Pf gametocyte,FLuc act counter
CCCCC(=O)N/N=C/c1ccc(Sc2cccc3cccnc23)o1,92,4.4*,-2,1,nt,1
C=CCn1c(=O)/c(=C2/SC(C)=C(C)N2CC)s/c1=C1/C(=O)N(CC)C(=S)N1c1ccccc1,103,1.1,2,14,nt,1
COc1cc(/C=N/NC(=O)Cn2nnc3ccccc32)ccc1O,108,1.1,4,13,nt,1
Cc1cccnc1Nc1nc(-c2ccc(O)cc2O)cs1,121,3.9*,0,36,-5,1
Cc1ccc(C(=O)OCC(=O)Nc2cccc(S(=O)(=O)NC3=NCCCCC3)c2)c(C)c1,92,0.92,-4,18,2,1
O=C(NCc1ccccn1)c1cc(-n2cnnc2)ccc1Cl,101,1,4,5,nt,1
COCCNc1c(-c2cc3ccc(C)c(C)c3[nH]c2=O)nc2ccccn12,130*,2.2,70*,121,8,0.3
Cn1c(SCC2CCCO2)nnc1-c1cccc([N+](=O)[O-])c1 (stereo unspecified),93,1.5,-4,4,-6,1
Oc1ccccc1CNc1cnc2ccccc2c1,103,3.6*,4,71,nt,1
C=CCSc1nnc(-c2ccc(Cl)cc2Cl)o1,120,7.5*,59*,159*,nt,0.4
COc1ccc(/C=N/NC(=O)Nc2nonc2N)cc1,130*,1.3,7,6,nt,0.9
COCCCN(C(C)=O)c1nc(-c2ccccc2)cs1,138*,1.6,-4,10,nt,1
CS(=O)(=O)c1ccc(C(=O)OCc2nnc(-c3ccc(Cl)cc3)o2)cc1[N+](=O)[O-],87,8.4*,0,-19,nt,1
Fc1ccccc1CSc1ccc(-c2ccco2)nn1,125,4.9*,78*,64,nt,0.2
Cc1ccc(-c2cc(C(=O)N3CCCc4ccccc43)no2)cc1,137*,2.6,58*,41,-75,0.4
Nc1cc2nc[nH]c2cc1N,123,1.6,15,163*,-12,0.8
O=C(CSc1nnc2c(n1)[nH]c1ccccc12)Nc1cccc(S(=O)(=O)N2CCOCC2)c1,nt,nt,nt,nt,-10,nt
O=C(Nc1ccccc1)Nc1ccc2ocnc2c1,127,2.1,61*,41,5,0.4
COc1cccc(C(=O)O/N=C2\CCS(=O)(=O)c3sccc32)c1,100,1.5,60*,-14,-5,0.4
CN(C)CCOc1cccc(Cl)c1,93,1.2,-6,-6,-21,1.1
COc1ccc2c(CC(=O)N3CCc4ccccc43)coc2c1,127,4.9*,42,142*,-2,0.6
Cc1ccsc1/C=C(\C#N)C(=O)NCc1ccco1,101,1.3,0,10,8,1
CCOC(=O)/C(C#N)=C/c1cc(C)n(-c2ccc(C)cc2)c1C,148*,1.3,42,33,nt,0.6
O=C1OCCC1Sc1nc2ccccc2s1 (stereo unspecified),106,1.3,-5,-8,-33,1.1
Cn1c(NC(=O)c2cc(-c3ccc4c(c3)OCO4)nc3ccccc23)cc(=O)n(C)c1=O,116,1.7,72*,27,nt,0.3
SMILES,STAT1 activator,NF-kB neuron act,FLuc inhib CS,APP 5'UTR act,Pf gametocyte,FLuc act counter
Cc1ccc(-c2cnn(-c3cccc(C(F)(F)F)c3)c2N)cc1,138*,2.4,10,134,-13,0.9
Cc1ccc(N/C=C/C(=O)c2ccc(C)cc2)cc1,144*,5.2*,51*,91,-9,0.5
O=[N+]([O-])c1ccc(-c2nc3ccc([N+](=O)[O-])cc3[nH]2)cc1,131*,1.4,-1,30,4,1
Nc1ccc2nc(-c3ccc(Cl)cc3)[nH]c2c1,nt,8.5*,75*,61,nt,0.2
COc1nc(C)nc(NC(=O)NS(=O)(=O)c2ccc(C)cc2)n1,98,0.86,-2,12,nt,1
Cc1onc(-c2ccccc2Cl)c1NC(=O)NCc1cccs1,nt,nt,nt,nt,-22,nt
CCCCC(=O)Nc1sc2c(c1C(N)=O)CCC2,116,1.6,7,21,nt,0.9

# From PubChem BioAssay
